Results on 97 molecules are retold here after ChEMBL document CHEMBL4513216, “Probing the Open Global Health Chemical Diversity Library for Multistage-Active Starting Points for Next-Generation Antimalarials” (ACS Infect Dis, 2020).

This data set is described as follows: Toxicity liver stage against HepG2, at 10uM. Also on record: test concentration 10 uM, cell line HepG2-A16-CD81EGFP. As to conditions: human, HepG2-A16-CD81EGFP cells; read-out: INHIBITION
Format: cell-based. The method in brief:
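Uninfected HepG2-A16-CD81EGFP cells, 3 × 10^3 per well, 1536-well, plated on prespotted compound at 10 μM final, parasite-free screening media added to match infected plates; puromycin 10 μM positive, DMSO 0.5% negative; run in parallel with 48 h PbLuc assay at 37 °C, 5% CO2; viability by CellTiter-Glo luminescence, normalized to controls.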
For `O=C(c1ccc(C(F)(F)F)cc1)C1CCCN(C(=O)Cn2cnnn2)C1` (configuration not stated), the cytotoxicity at 10 µM was -5.34%.
Then `O=C(CCNc1ncccn1)Nc1ccc(Cn2cncn2)cc1`, with 2.5%.
For `Cc1cccnc1NC(=O)C1CSc2ncc(C)c(=O)n2C1` (configuration not stated) the value was -1.62%; for `CC(C)(C)CC(=O)NCCn1ccc(-c2ccncc2)n1`, -3.4%; for `O=C(NCC1CC1)C1CCC2(CCN(C(=O)c3ccoc3)CC2)O1` (configuration not stated), 4.97%.
For `O=C1NC2(CCN(C(=O)Cc3ccsc3)CC2)CC1c1ccccc1` (configuration not stated) the value was -2.04%; for `CN1CC(=O)N(c2cccc(F)c2)CC12CCN(Cc1ccccn1)C2` (configuration not stated), 2.49%; for `COc1ccc(OC)c(NC(=O)N2CCCC2c2ccco2)c1` (configuration not stated), -6.57%.
Consider `C[C@@H]1C[C@@H]2CCN(C(=O)c3cnccn3)C[C@H]2O1`, for which the cytotoxicity at 10 µM is -10.6%.
Then `CCN(CC)C(=O)CCn1ncc2c(Cl)cccc21`, with 12.4%; and `CS(=O)(=O)N1CCc2ccc(C(=O)N3CCn4ncnc4C3)cc21`, with -7.79%; and `Cc1nc(N2CCOCC2)sc1C(=O)NCC(C)(C)N1CCCCC1`, with 5.7%.
Regarding `Cc1nc(-c2ccc(CNS(=O)(=O)N(C)C)cc2)ccc1C(N)=O`, the cytotoxicity at 10 µM is -8.53%.
For `CC1(C(=O)NC2CCCC2)CCCN(c2cnccn2)C1` (configuration not stated), the cytotoxicity at 10 µM was -5.81%.
For `Cc1cc2n(n1)[C@@H](C(F)(F)F)C[C@@H](C1CCN(C(=O)C3CC3)CC1)N2`, the cytotoxicity at 10 µM was -41%.
Regarding `CCn1ccc(C(=O)N2CCCC2(C)c2nc(C)cc(N(C)C)n2)n1` (configuration not stated), the cytotoxicity at 10 µM was -7.56%.
Then `O=c1[nH]c(N2CCOCC2)nc2c1CN(Cc1cccnc1)CC2`, with 12.3%; and `Cc1cc(C2CCN(C(=O)c3cnn(C)c3)CC2)ccn1`, with -17.8%; and `CN1CCCC(c2cccc(CCC(N)=O)n2)C1` (configuration not stated), with 2.9%.
In the case of `CN1CCCC[C@@H]2[C@H]1[C@@H](c1ccccc1)CCN2C(=O)c1ccncc1`, the cytotoxicity at 10 µM was -13%.
For `O=C(NCCNC(=O)C1CCN(CC(F)(F)F)CC1)c1ccoc1` the value was 5.09%; for `Cc1ccc(S(=O)(=O)NCc2[nH]ncc2Br)cc1C`, 5.23%.
For `COc1ccc(CNCCc2cccc(C(N)=O)c2)cc1O` the value was 8.42%.
Then `COCCN1CCN(CC(=O)NC2(C#N)CCCC2)CC1C` (configuration not stated), with 10.7%; and `CCCS(=O)(=O)CCN1CCN(C(C#N)c2ccccc2)CC1` (configuration not stated), with -5.02%; and `Cc1ncc2c(n1)CN(Cc1nc(-c3ccsc3)oc1C)CC2`, with 1.97%.
In the case of `CC(C)OCCC(=O)NCC(O)c1c(F)cccc1F` (configuration not stated), the cytotoxicity at 10 µM was -6.51%.
For `CC(C)n1cnnc1CNC(=O)c1cnc2ccccc2n1` the value was 7.01%; for `CCc1ccc(O)c(C(=O)N2CCN(CC(=O)N3CCCCC3)CC2)c1`, 9.06%; for `COC(=O)c1ccc(N(C(=O)c2cccnc2C)C(C)C)c(C)c1`, -8.58%.
`CCN(CC1CCOC1)C(=O)NCc1ccc(-n2cncn2)nc1` (configuration not stated): the cytotoxicity at 10 µM stood at 0.0529%.
Then `CC(c1cccnc1)N1CCN(C(=O)NCc2cnn(C)c2)CC1` (configuration not stated), with -2.38%.
Regarding `O=C(Cc1ccc2c(c1)CCO2)Nc1cccnc1-n1cncn1`, the cytotoxicity at 10 µM worked out at 3.94%.
As to `CC(C)c1cc(C(=O)N2CCOCC2CC(=O)c2ccco2)nn1C` (configuration not stated), the cytotoxicity at 10 µM was found to be 5.52%.
Then `CCc1ncc2c(n1)CN(CCCOc1ccc(C#N)cc1)CC2`, with 16.4%; and `CC(c1nc(C2CC2)no1)N(C)Cc1ccc(C#N)cc1` (configuration not stated), with 4.15%.
For `COc1ccccc1CCNC(=O)CNC1CCc2nc(C)nn2C1` (configuration not stated) the value was -12.3%; for `CC(C)c1cccc(-n2cc(O)c(C(N)=O)n2)c1`, -5.93%; for `NC(=O)c1ccc(CNC2CCCSC2)cc1` (configuration not stated), -9.44%.
For `CCc1noc(CN(C)CCC(=O)Nc2ccc(Cl)cc2)n1` the value was 2.78%.
For the molecule `CC(C(=O)N1CCc2sccc2C1)N1CCC(S(N)(=O)=O)CC1` (configuration not stated), the cytotoxicity at 10 µM was found to be 9.26%.
Then `CCc1ccc(C(=O)NCc2ccnc(C)n2)cc1`, with -4.91%.
Take `CC(C)C(O)CNC(=O)Nc1cnn(C(C)C)c1` (configuration not stated): the cytotoxicity at 10 µM was 3.57%.
As for `O=S(=O)(CCNCc1cccc2c1OCCO2)N1CCOCC1`, the cytotoxicity at 10 µM was -10.9%.
As to `N#Cc1cc(NC(=O)c2ccccc2)ccc1N1CCC(O)CC1`, the cytotoxicity at 10 µM is -9.55%.
Then `CNC(=O)Nc1cc(-c2ccc(Br)cc2)nn1CCO`, with -1.35%; and `O=C(NCCCNC(=O)c1cccc(O)c1)Nc1ccc(F)cc1F`, with -11%; and `COc1cccc(CC(=O)N2CCc3ncnc(NC(C)C)c3CC2)c1`, with 6.56%.
Regarding `CNc1nccc(-c2cnc3sc(C)c(C)n3c2=O)n1`, the cytotoxicity at 10 µM is -2.78%.
For `O=c1c(-c2ccnc(N3CCC[C@H]3CO)n2)cnc2sccn12` the value was -6.3%; for `CN(CCO)c1ncc(-c2ccc(NC(=O)[C@@H]3CCCCN3)cc2)cn1`, 0.609%.
For `COCCCN1CC2(CCCN(c3ncnc4[nH]cnc34)C2)CCC1=O` (configuration not stated) the value was -2.95%.
As to `COCCN(Cc1nccs1)C(=O)c1cc(-c2ccc(C)s2)n[nH]1`, the cytotoxicity at 10 µM is -8.84%.
Then `CCC(CO)NC(=O)c1cc(COc2ccc(OC)cc2Cl)[nH]n1` (configuration not stated), with 2.2%.
As for `Cc1noc2ncnc(N3CCC(O)(Cn4ccnc4)CC3)c12`, the cytotoxicity at 10 µM turned out to be 0.648%.
For `O=C(c1ccc(-c2cc[nH]n2)cc1)N1CC[C@H](CO)[C@H](O)C1` the value was 4.52%.
Then `CCn1ncnc1CN(C/C=C/c1ccccc1)CCOC`, with 4.3%; and `COCCn1ccnc1-c1[nH]cnc1C`, with -18.4%; and `COCC(=O)N1CCCC(COc2ccccc2C)C1` (configuration not stated), with 2.06%.
Then `CN(Cc1ccccc1)C1(C(=O)NC(CO)CO)Cc2ccccc2C1`, with 2.59%; and `COC(=O)NCC(=O)N(C)CC1Cc2ccccc2CN1C` (configuration not stated), with -6.24%; and `COc1cccc(CC2CN(C3CC(C)(C)NC(C)(C)C3)CCO2)c1` (configuration not stated), with -91.7%.
`COCCNC(=O)c1cc(S(=O)(=O)N2CCCCC2)cs1`: the cytotoxicity at 10 µM is -8.94%.
Then `NC(=O)c1c[nH]nc1NC(=O)c1cccc(Cl)c1`, with -2.39%; and `c1ccc2oc(CN3CCCC3Cn3cncn3)nc2c1` (configuration not stated), with -17.2%; and `CCC(NC(=O)COC)c1ccccc1OCC(=O)N1CCCC1` (configuration not stated), with -6.39%.
In the case of `c1cncc(COc2ccccc2CNC2CCc3ncnn3C2)c1` (configuration not stated), the cytotoxicity at 10 µM was -3.69%.
For `CCN(Cc1ccc2c(c1)OCCO2)C(=O)c1ccc(C)[nH]c1=O` the value was -4.6%.
Consider `Cc1cnn(CCNCc2csc(-c3ccco3)n2)c1`, for which the cytotoxicity at 10 µM is -5.28%.
For `Cc1nc(CSCCC(=O)NCc2ccncc2)cs1` the value was -15.6%; for `OC(CN1CCC(c2ccn[nH]2)CC1)c1cc(F)ccc1F` (configuration not stated), -12.3%.
For `O=C(c1cc2c(F)cccc2[nH]1)N1CCCCC1Cn1cccn1` (configuration not stated) the value was -7.95%.
For `CCc1nc(C2CCCN2Cc2cnc(C)cn2)no1` (configuration not stated) the value was -14.6%.
Take `CC(C)C1CCCN1CCCc1nc(-c2cccs2)no1` (configuration not stated): the cytotoxicity at 10 µM is -16%.
Then `O=C1COc2c(cccc2C(=O)N2CCCC(n3cccn3)C2)N1` (configuration not stated), with -13.8%.
`Cc1ccc(N2CCCC(NCC3=Cc4ccccc4OC3)C2)nn1` (configuration not stated): the cytotoxicity at 10 µM is -10.2%.
For `O=C(CCNC(=O)c1ccoc1)Nc1cccc(F)c1` the value was -8.63%; for `Cc1cc(C)n(CC2CCCN2C(=O)CCCc2ccccn2)n1` (configuration not stated), -0.395%.
Then `O=C(Cc1ccc2c(c1)CCO2)N1CCN(c2cnccn2)CC1`, with -11.3%.
For `O=C(COCc1ccccc1Cl)N1CCCC(n2cccn2)C1` (configuration not stated) the value was 10%.
Take `CNC(=O)[C@@H]1CN(C(=O)CCOC)C[C@H]1c1ccnc(N2CCCC2)n1`: the cytotoxicity at 10 µM is -3.43%.
Then `C[C@@H](NC(=O)c1ccc(Cl)cc1)c1onc(-c2cccnc2)c1C(=O)O`, with -1.6%.
For `O=C1CC2(CCCNC2)C(=O)N1Cc1cccc(Cl)c1` (configuration not stated) the value was -1.19%; for `O=C(CC1CC1)N[C@@H]1CN(Cc2cccnc2)C[C@@H]2CCCO[C@@H]21`, -0.995%.
In the case of `CCC(C)(N)c1nc(C(C)C)cc(=O)[nH]1` (configuration not stated), the cytotoxicity at 10 µM came to 14%.
For `CC(C)(N)c1nc(C(F)F)cc(=O)[nH]1` the value was 11.9%; for `c1cnc(N2CCOCC3(CCCN(CC4CCOCC4)C3)C2)nc1` (configuration not stated), -8.95%; for `Cn1cc(CN2C[C@@H](NC(=O)c3cscn3)[C@H]3OCCC[C@H]32)cn1`, -11.7%.
For `CCN1C(=O)C(c2ccccc2)CC12CCN(Cc1cccnc1)CC2` (configuration not stated) the value was 4.65%; for `COCCN1C[C@H]2[C@@H](C1)N(Cc1cnn(C)c1)CC[C@H]2OC`, 8.47%; for `COCCN1C[C@@H](c2ccccc2)[C@@]2(CCN(CC(=O)N(C)C)C2=O)C1`, 3.11%.
As for `CN(C)CC(=O)N1CCCC2(CCN(c3ccccc3)C2=O)C1` (configuration not stated), the cytotoxicity at 10 µM is -1.24%.
For `CC(C)(CN)NS(=O)(=O)c1c(F)cccc1F` the value was -8.89%; for `O=C(c1ccccc1)N1C[C@H]2CCC[C@@]2(COCc2ccncc2)C1`, 1.59%.
With `CCc1c(C)[nH]c(C2(N)CCCCC2)nc1=O`, the cytotoxicity at 10 µM is -3.47%.
As to `Cc1nn(C)cc1CN1C[C@H]2CC[C@@H](C1)N(Cc1c(C)noc1C)C2=O`, the cytotoxicity at 10 µM amounted to 5.9%.
Then `COC(=O)Cn1c(=O)[nH]c2cn(-c3ccccc3)c(=O)n21`, with 21.6%.
